High-throughput results deposited in PubChem BioAssay by several laboratories.
Only some compounds are listed: those with a hit (about 3.1% of all), similar ones and a draw of the others.
NS3 helicase inh – blocks Hepatitis C virus NS3 helicase unwinding; NS3 helicase DNA unwinding, Cy5 molecular beacon fluorescence; inhibition, % at 10.9 µM; hit rate 0.56% among 290,000;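 active means inhibition above the mean of all tested compounds plus 3 SD, set per campaign, cut at about 35% in these data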;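 further: 0% = DMSO wells and 100% = thioflavine S control wells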
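Material: hepatitis C virus NS3 helicase domain fragment enzyme; measured by: Cy5 fluorescence, 0 and 60 min reads; control set: DMSO and thioflavine S; incubation: 60 min unwinding reaction at 25 °C after ATP addition; read-out basis: % inhibition from 60/0 min fluorescence ratio, DMSO 0%, thioflavine S 100%; repeats: singlicate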
VIM-2 inh – inhibitors of Pseudomonas aeruginosa VIM-2 metallo-beta-lactamase | hit rate 0.89% among 290,000 | AID 1527 | inhibition, % at 5.6 µM | purified VIM-2, nitrocefin hydrolysis, epi-absorbance fluorescence;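 active means inhibition above the mean of all tested compounds plus 3 SD, cutoff set per screening run, cut at about 7.5% in these data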;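 further: red hydrolysis product quenches plate fluorescence so inhibitors raise well fluorescence; 0% = enzyme with DMSO and 100% = DMSO without enzyme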
core dimer inh – blocks dimerization of HCV core protein. TR-FRET GST/Flag-core106 dimerization, 1536-well. inhibition, % at 5 µM. hit rate 0.33% among 300,000. AID 1899;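 active means inhibition above the mean of all tested compounds plus 3 SD, set per screening campaign, cut at about 45% in these data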
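Assay system: Tagged HCV core106 pair (GST and Flag) | Buffer or medium: KF-containing HEPES buffer, pH 7.45, DTT, CHAPS, BSA | Also added: Eu donor and XL665 acceptor anti-tag antibodies | Dosing: One concentration, 5 µM, in 0.5% DMSO | Timing: 4 h at 22.5 °C | Technique: TR-FRET 671 and 617 nm emission | Repeats: Singlicate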
UBC9 SUMO inh – SUMOylation inhibition | P63279 | HTRF SUMOylation assay, SAE1/SAE2 + UBC9, in vitro | inhibition, % at 35 µM | hit rate 0.36% among 290,000; in the data active means inhibition above about 50%, passing the limit was not always enough
Target sequence (P63279 whole entry, looked up): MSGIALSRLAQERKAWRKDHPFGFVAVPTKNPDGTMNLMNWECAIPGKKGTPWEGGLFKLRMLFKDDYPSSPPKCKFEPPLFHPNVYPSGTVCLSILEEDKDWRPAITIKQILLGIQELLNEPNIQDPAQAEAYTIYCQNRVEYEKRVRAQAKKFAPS
IMP-1 inhibitor – blocks Pseudomonas aeruginosa IMP-1 metallo-beta-lactamase. purified IMP-1, nitrocefin hydrolysis, epi-absorbance fluorescence. inhibition, % at 5.6 µM. hit rate 0.45% among 290,000. AID 1556;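 active means inhibition above the mean plus 3 SD of all compounds in the same screening run, cut at about 4.5% in these data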;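 further: 0% = IMP-1 with DMSO and 100% = DMSO wells lacking enzyme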
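System: purified IMP-1 / Input: IMP-1 dispensed at 0.2 nM / Medium: 50 mM HEPES pH 7.1, 50 µM ZnSO4, 0.05% Brij 35 / Timing: 15 min enzyme–compound preincubation, then 25 min nitrocefin reaction, 25 °C / Technique: plate fluorescence quenching by hydrolysis product, ex 480/em 530 nm / Repeats: singlicate testing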
PHOSPHO1 inh – PHOSPHO1 (human) inhibition; Q8TCT1; recombinant PHOSPHO1, absorbance phosphatase assay; inhibition, % at 13.3 µM; hit rate 1.1% among 290,000; in the data active means inhibition above about 60%
Target sequence (Q8TCT1 whole entry, looked up): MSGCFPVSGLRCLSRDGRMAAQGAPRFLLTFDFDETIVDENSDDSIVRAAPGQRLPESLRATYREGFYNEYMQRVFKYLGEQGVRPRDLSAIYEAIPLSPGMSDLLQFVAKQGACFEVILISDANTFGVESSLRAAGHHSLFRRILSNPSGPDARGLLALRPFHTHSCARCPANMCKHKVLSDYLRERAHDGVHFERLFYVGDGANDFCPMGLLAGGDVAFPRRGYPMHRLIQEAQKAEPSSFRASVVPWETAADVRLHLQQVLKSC
An asterisk follows results filed as active; / = no result shown.

SMILES	NS3 helicase inh	VIM-2 inh	core dimer inh	UBC9 SUMO inh	IMP-1 inhibitor	PHOSPHO1 inh
O=S(=O)(c1cccs1)N1CCN(c2ccc(O)cc2)CC1	1.2	1.3	-8.1	17.0	-2.6	10.5
Cc1ccc(N=Cc2c(C)[nH]n(-c3nc4ccccc4[nH]3)c2=O)cc1	6.0	-1.4	-2.0	-10.3	5.0*	-6.8
Cc1ccc(NC(=O)C2CCCN(S(=O)(=O)c3cccnc3)C2)c(C)c1 (stereo unspecified)	13.9	-1.5	-0.8	-8.2	-2.1	30.7
COC(=O)c1ccc(NC(=O)c2ccc(F)cc2)o1	1.6	-2.1	-6.0	-13.5	-2.1	6.6
CC(=O)N(C)c1ccc(NC(=O)/C=C/c2ccccc2Cl)cc1	1.6	-2.4	-5.9	0.4	-2.2	95.3*
Cc1cc(NCCN2CCCCC2)n2c(nc3ccccc32)c1C#N	0.8	8.7*	/	21.1	-2.1	9.7
COc1ccc(C(=O)N/N=C\c2coc3ccc(C)cc3c2=O)cc1	14.0	-1.7	3.9	24.1	8.7*	9.4
O=C(O)COc1cccc(/C=C2/SC(=S)N(Cc3ccccc3)C2=O)c1	9.6	-1.1	55.5*	17.5	-0.8	/
Cc1ccc(C2CC(c3ccccc3)=NN2C(=S)Nc2ccccc2)o1 (stereo unspecified)	9.1	-7.0	-3.9	7.5	-4.9	87.9*
COc1ccc(OC)c(CCNC(=O)c2ccc(NC3=NC4CS(=O)(=O)CC4S3)cc2)c1 (stereo unspecified)	-9.1	-2.2	-1.2	4.0	-3.6	12.3
Cc1cc(C)c(C)c(OC(=O)c2sc(Cl)nc2C)c1	11.4	-3.0	-9.9	17.2	-2.7	8.4
COc1ccc(C(=O)Nc2ccccc2-c2ccccc2)cc1Cl	24.4	-0.8	1.8	-8.5	5.2*	-12.5
CCn1c(C)[n+](CCOCC[n+]2c(C)n(CC)c3cc(Cl)c(Cl)cc32)c2cc(Cl)c(Cl)cc21	-5.1	0.0	-3.6	5.0	1.6	82.6*
O=C1c2ccc(-c3ccc4c(c3)C(=O)N(CCO)C4=O)cc2C(=O)N1CCO	17.7	-1.0	2.3	25.6	-2.0	24.8
CCCC/C(O)=C1\C(=O)CCCC1=NCCc1c(C)[nH]c2ccccc12	-15.8	-1.2	-3.9	-10.2	-3.3	27.4
C=CCn1c(SCC(=O)c2ccc(CNC(C)=O)o2)nc2scc(C3CC3)c2c1=O	23.8	4.3	48.4*	22.6	0.2	-11.8
O=C(CN1C(=O)/C(=C/c2ccc(F)cc2)SC1=S)NC1C=CS(=O)(=O)C1 (stereo unspecified)	19.2	-0.5	12.7	9.3	4.8*	37.5
COc1ccc(C2C3=C(N=C4SCC(=O)N42)c2ccccc2CC3)cc1OC (stereo unspecified)	1.8	-2.0	1.2	19.4	5.9*	3.9
O=C(NNC(=S)Nc1cccc2ccccc12)c1cccc(Br)c1	12.1	-3.7	6.2	-52.4	-3.2	64.4*
CN(C)c1ccc(NC(=O)CSc2nc(N)c(C(=O)Nc3ccc(N(C)C)cc3)s2)cc1	-9.3	-3.5	22.7	-8.5	-1.4	1.6
CCc1cc(-c2n[nH]c(=S)n2-c2cccc(C)c2)cs1	7.5	-0.9	-1.1	-11.8	-3.1	92.4*
Cc1ccc(C(=O)NNC(=S)Nc2cccc3ccccc23)s1	-3.9	-4.6	0.1	4.5	-3.8	86.0*
COc1ccc(-n2c(C)cc(C(=O)CSc3nn4c(=O)c(C(C)(C)C)nnc4s3)c2C)cc1	0.6	-0.9	27.9	23.3	0.1	94.0*
CCC(=O)NC(=S)NNC(=O)c1ccc(O)cc1	-3.5	-4.7	-5.2	-2.3	-4.0	80.6*
CC[C@H](C)[C@H](NC(N)=O)C(=O)Nc1ccccc1F	1.6	1.5	0.4	-0.8	-0.3	-1.7
SMILES	NS3 helicase inh	VIM-2 inh	core dimer inh	UBC9 SUMO inh	IMP-1 inhibitor	PHOSPHO1 inh
CCOc1cc(/C=N/NC(=O)C(O)(c2ccccc2)c2ccccc2)ccc1OC(=O)c1ccco1	/	/	12.9	/	/	/
CCC(=O)N/C(N)=N/c1nc(C)c2cc(C)c(C)cc2n1	-12.8	10.0*	3.3	12.6	-1.3	-1.3
COc1cc(/C=N/n2c(-c3ccccc3)n[nH]c2=S)ccc1O	9.2	0.0	-3.1	-7.2	-3.7	103.2*
O=C(Nc1ccccc1)c1cn(CCBr)cn1	/	/	1.9	/	/	/
CCC(=O)NC(=S)Nc1ccc(S(=O)(=O)N2CCN(C)CC2)cc1	2.2	2.6	-16.6	6.2	-1.1	2.1
COc1ccccc1NC(=O)N1CCC(NC(=O)C2CCCCC2)CC1	1.2	-2.2	2.3	13.8	-4.0	30.5
O=C(Nc1nc(-c2cccs2)c(-c2ccccc2)s1)c1ccco1	-7.5	-1.2	-38.6	-8.5	-2.5	12.4
CCn1c(SCC(=O)c2[nH]c(C)c(C(C)=O)c2C)nnc1-c1ccccc1	12.0	0.9	4.8	26.9	-3.6	75.2*
C=CCCC(=O)Nc1nc(C)c(-c2csc(Nc3cc(OC)ccc3OC)n2)s1	-20.6	-1.3	-8.9	1.3	-2.9	71.9*
COc1cccc(Nc2nc(-c3sc(NC(=O)c4ccccc4)nc3C)cs2)c1	-2.6	-2.7	-5.5	21.3	-4.4	44.3
Cc1ccc(NC(=O)CSC2=C(C#N)C(c3ccc4c(c3)OCO4)C3=C(CCCC3=O)N2)c(C)c1 (stereo unspecified)	0.7	-0.9	1.9	14.1	-2.4	71.5*
CCOC(=O)/C=C(\C)Sc1cc(O)c2ccccc2c1O	12.4	1.0	/	74.0*	0.1	41.7
CCOC(=O)c1ccc2c(c1)n(CCO)c(C)[n+]2CC	-6.7	-0.5	-0.1	15.6	1.1	89.5*
Cc1ccc(NC(=O)Nc2cc(C(F)(F)F)c[nH]c2=O)cc1	-15.4	-0.7	8.7	-2.2	-2.7	18.4
Cc1ccccc1-c1nnn(CC(=O)N(C)CC(=O)Nc2ccccc2C(F)(F)F)n1	/	/	-5.9	/	/	/
C/C(=N/Nc1nc(-c2ccc(Cl)cc2)cs1)c1cccs1	1.0	-4.8	-0.1	9.2	-4.2	92.4*
Cc1ccc2[nH]c3c(NCCN4CCOCC4)ncnc3c2c1	2.3	4.1	/	-7.1	0.7	20.1
CC(C)=CC(=O)OCc1csc(CC(=O)Nc2ccccc2C)n1	0.6	-1.4	7.1	11.9	-0.5	-0.6
COc1ccc(COC(=O)c2ccc(Br)c(S(=O)(=O)N3CCOCC3)c2)cc1F	/	/	4.3	/	/	/
Nc1cccc2[nH]c(C(F)(F)F)nc12	11.7	2.6	-5.8	-3.4	14.9*	-3.4
O=C(CCC(=O)c1ccc(Cl)cc1)OCc1nc2ccsc2c(=O)[nH]1	/	/	6.0	/	/	/
CCOC(=O)c1c(C)oc2c(CN3CCN(C)CC3)c(Br)c(OC)c(O)c12	-7.8	10.4*	3.0	1.8	-2.2	20.8
Cc1nc2ccc(NC(=O)c3cc([N+](=O)[O-])cc([N+](=O)[O-])c3Cl)cc2s1	1.4	-5.8	14.9	18.4	-2.2	2.1
